Screens from PubChem BioAssay.
Shown are actives, neighbours in structure and some others; about 2.5% of the full set was active somewhere.
SIAE primary: human SIAE inhibitors, primary screen, biochemical, fluorescence polarization, FP-Rh probe, 1536-well HTS | Sialate O-acetylesterase (Homo sapiens), Q9HAT2 | SIAE FP-Rh probe binding | inhibition, % at 9.66 µM | 0.69% of 370,000 active | AID 1053197, 2014;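 active means inhibition above a cutoff: mean of compounds within the control limits plus 3 SD of those, cut at about 17% in these data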
HTRA1 inhibitor: HTRA1 serine protease inhibitors, primary screen, biochemical, fluorescence polarization, HTS. Q92743. recombinant HTRA1, FP-rhodamine activity-based probe. inhibition, % at 5.96 µM. 0.5% of 340,000 active. AID 504803, 2011; in the data active means inhibition above about 36%
Target sequence (Q92743 whole entry, looked up): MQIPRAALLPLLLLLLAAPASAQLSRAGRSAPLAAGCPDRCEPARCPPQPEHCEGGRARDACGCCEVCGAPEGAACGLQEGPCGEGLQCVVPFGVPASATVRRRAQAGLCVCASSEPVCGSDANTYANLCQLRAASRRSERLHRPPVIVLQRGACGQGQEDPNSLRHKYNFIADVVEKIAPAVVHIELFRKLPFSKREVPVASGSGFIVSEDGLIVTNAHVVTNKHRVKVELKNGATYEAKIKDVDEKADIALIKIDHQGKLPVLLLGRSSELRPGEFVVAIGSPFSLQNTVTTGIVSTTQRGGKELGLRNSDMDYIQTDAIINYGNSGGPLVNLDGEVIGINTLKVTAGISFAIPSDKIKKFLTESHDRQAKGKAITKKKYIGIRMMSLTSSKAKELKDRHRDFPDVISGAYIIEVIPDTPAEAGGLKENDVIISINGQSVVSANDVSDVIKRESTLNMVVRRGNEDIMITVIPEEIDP
ABHD4 inh: ABHD4 inhibitors, primary screen, biochemical, fluorescence polarization, mouse; AID 720543, 2013; purified mABHD4, FP-Rh probe fluorescence polarization; (Lyso)-N-acylphosphatidylethanolamine lipase (Mus musculus), Q8VD66; inhibition, % at 8.92 µM; 0.54% of 370,000 active;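 active means inhibition exceeding the mean over every tested compound plus 3 SD, cut at about 30% in these data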
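Assay system: mABHD4 protein; medium: HEPES pH 7.0, NaCl, Pluronic buffer; dosing: 8.92 µM, single dose; schedule: 45 min + 60 min at 25 °C; signal: FP readout, ex 525 nm / em 598 nm; read-out: normalized percent inhibition of probe labeling; repeats: single replicate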
TCR CD3 inh: inhibitors of human TCR-CD3 interaction, primary screen, biochemical, fluorescence, TAMRA-labeled TCR probe. T-cell receptor (TCR). inhibition, % at 9.4 µM. 0.37% of 360,000 active. AID 651800, 2012;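 further: recombinant mutant TCR 2C K166C tagged with TAMRA read by polarization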
rCAG RNA binder: binders of r(CAG) RNA repeats, primary screen, biochemical, fluorescence; inhibition, % at 3 µM; 1.3% of 370,000 active; r(CAG) RNA repeat, TO-PRO-1 dye displacement fluorescence;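 active means inhibition above the plate cutoff, the mean of all test compounds on that plate plus 3 SD, cut at about 35% in these data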;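 further: higher means more dye released from RNA so lower well fluorescence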
HTRA1 inh conf: HTRA1 protease inhibitors, retest, confirmation, biochemical, fluorescence polarization; 66% of 1,600 active; recombinant HTRA1, FP-rhodamine activity-based probe; inhibition, % at 5.96 µM; shares compounds with HTRA1 inhibitor;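 active means mean inhibition over three repeats above a set limit taken from the earlier primary screen, cut at about 37% in these data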;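 further: inhibitors block probe binding so polarization drops and inhibition rises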
BSA probe FL: compounds interfering with TAMRA-BSA probe, counter-screen for TCR-CD3 interaction inhibitor project, biochemical, fluorescence, TAMRA-labeled BSA; TAMRA-labeled BSA probe fluorescence counterscreen; inhibition, % at 9.4 µM; shares compounds with TCR CD3 inh; 10% of 1,200 active; AID 652035, 2013; in the data active means inhibition above about 23%
TCR-CD3 conf: TCR-CD3 interaction inhibitors, retest, confirmation, biochemical, fluorescence, TAMRA-labeled TCR probe; inhibition, % at 9.4 µM; TAMRA-labeled TCR probe fluorescence binding assay; 48% of 1,200 active; shares compounds with TCR CD3 inh
rCAG binder conf: small molecules binding CAG repeat RNA – biochemical, fluorescence, confirmation | inhibition, % at 3 µM | AID 652065, 2013 | 70% of 4,300 active | r(CAG) RNA repeat, TO-PRO-1 dye displacement fluorescence | shares compounds with rCAG RNA binder;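 active means inhibition above a per-plate cutoff, the mean inhibition of sample wells plus 3 SD, cut at about 35% in these data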;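 further: loss of TO-PRO-1 fluorescence as compound displaces dye from 1x1 AA loop RNA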
dCAG dye counter: displacement of TO-PRO-1 from CAG DNA duplex, counter-screen for rCAG RNA repeat binder project, biochemical, fluorescence, TO-PRO-1 dye, d(CAG) DNA oligo; shares compounds with rCAG RNA binder; d(CAG) DNA oligo TO-PRO-1 dye displacement; inhibition, % at 3 µM; 94% of 4,300 active; AID 652068, 2013;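 active means inhibition above its plate's cutoff, the mean test-well inhibition plus 3 SD, cut at about 4.8% in these data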;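 further: hits displace the dye from DNA and so lower well fluorescence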
Each line names hits and unclear results; the compound was inactive in the other large screens (follow-up assays come after a bar, where shown). Unless noted, no stated cut-off is given here; in the data, active means inhibition above about 19%; inactive means the rest.

O=C(N/N=C/c1ccc([N+](=O)[O-])o1)c1sc2ccccc2c1Cl	HTRA1 inhibitor 52.1, rCAG RNA binder 35.9 | HTRA1 inh conf 55.3 | rCAG binder conf 38.5 | dCAG dye counter 17.9
CCOC(=O)c1c(NC(=O)c2cccs2)sc2c1CC(C)(C)OC2	none
Cc1ccn2cc(-c3ccc(O)c(O)c3)nc2c1	HTRA1 inhibitor 43.6, TCR CD3 inh 34.2 | HTRA1 inh conf 65.4 | BSA probe FL inactive | TCR-CD3 conf 25.6
CCOc1cc(C(=O)NN2CCOCC2)cc(OCC)c1OCC	none
COC(=O)c1ccc(COc2ccc(/C=C(\C#N)c3nc4ccccc4[nH]3)cc2OC)o1	none
O=C(O)CC(CCc1ccccc1)OC1OC(CO)C(O)C(O)C1O (stereo unspecified)	HTRA1 inhibitor 41.4, TCR CD3 inh 32.2 | HTRA1 inh conf 41.2 | BSA probe FL inactive | TCR-CD3 conf 30.3
COc1ccccc1N1CCN(C2CCN(C(=O)c3cccc(F)c3)CC2)CC1	none
CC(=O)Nc1ccc(NC(=O)COC(=O)[C@@H](NC(=O)c2ccc(F)cc2)C(C)C)cc1	none
Cc1nn(CC(C)C)c(Cl)c1C(=O)NCC(C)(C)N1CCOCC1	none
O=C(NNc1ccc(C(F)(F)F)cc1[N+](=O)[O-])c1ccc(NS(=O)(=O)c2ccc(F)cc2)cc1	HTRA1 inhibitor 37.8, rCAG RNA binder 71.0 | HTRA1 inh conf inactive | rCAG binder conf 60.9 | dCAG dye counter 22.1
Oc1ccc(N=Nc2c(O)ccc3ccccc23)cc1	HTRA1 inhibitor 62.7, rCAG RNA binder 41.4 | HTRA1 inh conf 42.9 | rCAG binder conf inactive | dCAG dye counter 17.3
Cc1ccccc1N1CC2=C(C1=O)C(c1ccccc1)NC(=O)N2C (stereo unspecified)	none
CC1CC(C)(C)N(C(=O)CSc2ccc(-c3ccc(F)cc3)nn2)c2ccccc21 (stereo unspecified)	none
Cc1nnsc1C(=O)N/N=C/c1ccc2ccccc2c1O	HTRA1 inhibitor 40.6, TCR CD3 inh 41.0 | HTRA1 inh conf 54.6 | BSA probe FL inactive | TCR-CD3 conf 29.0
Oc1ccccc1N=Nc1ccccc1O	HTRA1 inhibitor 66.2, TCR CD3 inh 19.0 | HTRA1 inh conf 59.3 | BSA probe FL inactive | TCR-CD3 conf inactive
Cn1cc(C(=O)N2CCN(c3ccccc3)CC2)c(=O)c2cc(S(=O)(=O)N3CCOCC3)ccc21	none
N=C1SCC(=O)N1c1nc(-c2ccccc2)cs1	none
COc1ccccc1NS(=O)(=O)c1cccc2cccnc12	none
Cc1ccc(S(=O)(=O)NCCCNS(C)(=O)=O)cc1	none
C=CCNC(=O)NC(=O)COn1nnc2ccc(S(=O)(=O)N(C)C)cc21	none
Cc1noc(NS(=O)(=O)c2ccc(NC(=O)CSc3n[nH]c(-c4ccccc4)n3)cc2)c1C	none
O=C(NNS(=O)(=O)c1ccccc1[N+](=O)[O-])c1cc2ccccc2cc1O	TCR CD3 inh 20, rCAG RNA binder 36 | BSA probe FL inactive | TCR-CD3 conf inactive | rCAG binder conf inactive | dCAG dye counter 7.6
CC(C)=CCCC1(C)C=Cc2c(c(C)cc3c2[nH]c2cc(O)ccc23)O1 (stereo unspecified)	HTRA1 inhibitor 45.7, rCAG RNA binder 51.0 | HTRA1 inh conf inactive | rCAG binder conf inactive | dCAG dye counter 15.2
Cn1c(CNc2ccc(Cl)cc2)nnc1SCCN1CCCCC1	none
O=C(NCCO)c1ccc(Cl)c(Cl)c1	none
COc1ccc(-c2cnnc(N/N=C/c3ccc(O)c(O)c3)n2)cc1	HTRA1 inhibitor 60.5, TCR CD3 inh 49.4 | HTRA1 inh conf 78.2 | BSA probe FL inactive | TCR-CD3 conf 44.3
COc1cc(-c2nnc(SCc3cc(=O)oc4cc(O)c(O)cc34)o2)cc(OC)c1OC	HTRA1 inhibitor 46.5, ABHD4 inh 32.9, TCR CD3 inh 28.2, rCAG RNA binder 58.5 | HTRA1 inh conf inactive | BSA probe FL inactive | TCR-CD3 conf 40.0 | rCAG binder conf 64.0 | dCAG dye counter 29.9
O=C(CCN1C(=O)/C(=C\c2ccccc2)SC1=S)NNC(=O)c1ccccc1O	HTRA1 inhibitor 55.9, TCR CD3 inh 39.9 | HTRA1 inh conf 54.4 | BSA probe FL inactive | TCR-CD3 conf 35.8
CCOc1cccc(CNc2ccc(O)cc2)c1OCc1ccc(Cl)cc1Cl	SIAE primary 31.8, HTRA1 inhibitor 60.4, ABHD4 inh 66.1, TCR CD3 inh 27.1 | HTRA1 inh conf inactive | BSA probe FL inactive | TCR-CD3 conf inactive
O=C(N/N=C/c1cc(Br)cc(Cl)c1O)c1ccc2c(c1)OCO2	HTRA1 inhibitor 41.7, TCR CD3 inh 37.8 | HTRA1 inh conf inactive | BSA probe FL inactive | TCR-CD3 conf 29.5
O=c1cc(-c2ccc(O)c(O)c2)oc2cc(O)cc(O)c12	HTRA1 inhibitor 50.0, TCR CD3 inh 25.3 | HTRA1 inh conf 66.7 | BSA probe FL inactive | TCR-CD3 conf 21.2
Cc1c(Cl)c(C(=O)NNC(=S)Nc2ccccc2)nn1C	none
CCn1c2ccccc2c2c3ncc4cccn4c3ccc21	HTRA1 inhibitor 46.9, rCAG RNA binder 39.3 | HTRA1 inh conf inactive | rCAG binder conf 55.5 | dCAG dye counter 25.1
COCC(C)n1c(C)cc(C(=O)COC(=O)/C=C/c2cccc(F)c2)c1C (stereo unspecified)	none
Cc1ccc(C(=O)Nc2nnc(CC(=O)N/N=C/c3ccc(O)c(O)c3)s2)cc1	HTRA1 inhibitor 47.6, TCR CD3 inh 34.1 | HTRA1 inh conf 64.0 | BSA probe FL inactive | TCR-CD3 conf 68.2
Cc1c(N=C2C=C(Br)C(=O)C(Br)=C2)c(=O)n(-c2ccccc2)n1C	HTRA1 inhibitor 57.3, ABHD4 inh 69.0, TCR CD3 inh 45.9 | HTRA1 inh conf inactive | BSA probe FL inactive | TCR-CD3 conf inactive
CCOc1cc(/C=C2\SC(=S)N(Nc3ccccc3)C2=O)ccc1O	none
O=C(NN=C1CCCC1)c1ccccc1O	TCR CD3 inh 23 | BSA probe FL inactive | TCR-CD3 conf inactive
Cn1c(N)c(C(=O)CSc2nn(-c3ccccc3)c(=S)s2)c(=O)n(C)c1=O	none
